Assay results from ChEMBL document CHEMBL1152792, “Synthesis and anticonvulsant activity of amino acid-derived sulfamides” (J Med Chem, 2009).
Activity calls are given as the source filed them. The calls are words filed in the database; no cut-off is given here.

What was measured:
[1] = test system: Mus musculus; test: Anticonvulsant activity in albino mouse at 300 mg/kg, ip after 0.5 hrs by PTZ test; format: functional, organism-based; set-up: dose 300 mg/kg
Summary of the method: (§1)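 NIH Anticonvulsant Drug Development (ADD) program phase I screen in adult male albino mice (18–23 g). Compound given ip in 30% PEG 400 and 10% water at 0.01 mL/g body weight. Seizures were induced electrically (MES) or chemically (PTZ), and animals were tested 0.5 and 4 h after dosing. Result scored as protected/tested animals.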

[2] = test system: Mus musculus; test: Toxicity in albino mouse at 100 mg/kg, ip after 0.5 hrs by rotarod test; format: organism-based; set-up: dose 100 mg/kg, route intraperitoneal; details: in vivo
Summary of the method: (§2)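 Neurotoxicity was screened by the standardized rotarod test in the ADD phase I protocol. Adult male albino mice (18–23 g) received compound ip in 30% PEG 400 and 10% water at 0.01 mL/g. Animals were tested 0.5 and 4 h post-dose. Result scored as toxic/tested animals.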

[3] = test system: Mus musculus; test: Anticonvulsant activity in albino mouse at 100 mg/kg, ip after 0.5 hrs by MES test; format: functional, organism-based; set-up: dose 100 mg/kg; summary of the method: as §1
[4] = test system: Mus musculus; test: Anticonvulsant activity in albino mouse at 100 mg/kg, ip after 0.5 hrs by PTZ test; format: functional, organism-based; set-up: dose 100 mg/kg; summary of the method: as §1
[5] = test system: Mus musculus; test: Toxicity in albino mouse at 300 mg/kg, ip after 0.5 hrs by rotarod test; format: organism-based; set-up: dose 300 mg/kg, route intraperitoneal; details: in vivo; summary of the method: as §2
[6] = test system: Mus musculus; test: Anticonvulsant activity in albino mouse at 30 mg/kg, ip after 0.5 hrs by MES test; format: functional, organism-based; set-up: dose 30 mg/kg; summary of the method: as §1
[7] = test system: Mus musculus; test: Toxicity in albino mouse at 300 mg/kg, ip after 4 hrs by rotarod test; format: organism-based; set-up: dose 300 mg/kg, route intraperitoneal; details: in vivo; summary of the method: as §2
[8] = test system: Mus musculus; test: Anticonvulsant activity in albino mouse at 300 mg/kg, ip after 4 hrs by MES test; format: functional, organism-based; set-up: dose 300 mg/kg; summary of the method: as §1
[9] = test system: Mus musculus; test: Anticonvulsant activity in albino mouse at 100 mg/kg, ip after 4 hrs by PTZ test; format: functional, organism-based; set-up: dose 100 mg/kg; summary of the method: as §1
[10] = test system: Mus musculus; test: Toxicity in albino mouse at 30 mg/kg, ip after 0.5 hrs by rotarod test; format: organism-based; set-up: dose 30 mg/kg, route intraperitoneal; details: in vivo; summary of the method: as §2
[11] = test system: Mus musculus; test: Anticonvulsant activity in albino mouse at 300 mg/kg, ip after 0.5 hrs by MES test; format: functional, organism-based; set-up: dose 300 mg/kg; summary of the method: as §1
[12] = test system: Mus musculus; test: Anticonvulsant activity in albino mouse at 30 mg/kg, ip after 4 hrs by MES test; format: functional, organism-based; set-up: dose 30 mg/kg; summary of the method: as §1
[13] = test system: Mus musculus; test: Anticonvulsant activity in albino mouse at 30 mg/kg, ip after 0.5 hrs by PTZ test; format: functional, organism-based; set-up: dose 30 mg/kg; summary of the method: as §1
[14] = test system: Mus musculus; test: Toxicity in albino mouse at 30 mg/kg, ip after 4 hrs by rotarod test; format: organism-based; set-up: dose 30 mg/kg, route intraperitoneal; details: in vivo; summary of the method: as §2
[15] = test system: Mus musculus; test: Anticonvulsant activity in albino mouse at 100 mg/kg, ip after 4 hrs by MES test; format: functional, organism-based; set-up: dose 100 mg/kg; summary of the method: as §1
[16] = test system: Mus musculus; test: Toxicity in albino mouse at 100 mg/kg, ip after 4 hrs by rotarod test; format: organism-based; set-up: dose 100 mg/kg, route intraperitoneal; details: in vivo; summary of the method: as §2
[17] = test system: Mus musculus; test: Anticonvulsant activity in albino mouse at 30 mg/kg, ip after 4 hrs by PTZ test; format: functional, organism-based; set-up: dose 30 mg/kg; summary of the method: as §1
[18] = test system: Mus musculus; test: Anticonvulsant activity in albino mouse at 300 mg/kg, ip after 4 hrs by PTZ test; format: functional, organism-based; set-up: dose 300 mg/kg; summary of the method: as §1
[19] = test system: Mus musculus; test: Anticonvulsant activity in ip dosed albino mouse after 2 hrs by MES test; format: functional
Summary of the method: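 Phase II quantitative MES test in adult male albino mice (18–23 g). Compound given ip in 30% PEG 400 and 10% water at 0.01 mL/g. Testing was done at the previously determined time of peak effect. Six mice per dose group; ED50 (dose protecting 50% of animals, μmol/kg) calculated from the dose–response curve.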

[20] = species: Mus musculus; test: Ratio of valproic acid ED50 to compound ED50 in albino mouse after 2 hrs by MES test; format: functional
Summary of the method: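 The compound ED50 came from ip dosing in male albino mice (six per dose) at the time of peak effect. The valproate ED50 was taken from earlier literature.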

## COC(=O)CNS(=O)(=O)NC(=O)OC(C)(C)C
[1]
  Activity: inactive
[2]
  Activity: Non-toxic
[3]
  Activity: inactive
[4]
  Activity: inactive
[5]
  Activity: Non-toxic
[6]
  Activity: inactive
[7]
  Activity: Non-toxic
[8]
  Activity: inactive
[9]
  Activity: inactive
[10]
  Activity: Non-toxic
[11]
  Activity: inactive
[12]
  Activity: inactive
[13]
  Activity: inactive
[14]
  Activity: Non-toxic
[15]
  Activity: inactive
[16]
  Activity: Non-toxic
[17]
  Activity: inactive
[18]
  Activity: inactive

## COC(=O)CNS(=O)(=O)NCc1ccccc1
[1]
  Activity: inactive
[2]
  Activity: Non-toxic
[3]
  Activity: inactive
[4]
  Activity: inactive
[5]
  Activity: Non-toxic
[6]
  Activity: inactive
[7]
  Activity: Non-toxic
[8]
  Activity: inactive
[9]
  Activity: inactive
[10]
  Activity: Non-toxic
[11]
  Activity: inactive
[12]
  Activity: inactive
[13]
  Activity: inactive
[14]
  Activity: Non-toxic
[15]
  Activity: inactive
[16]
  Activity: Non-toxic
[17]
  Activity: inactive
[18]
  Activity: inactive

## COC(=O)CCNS(=O)(=O)NCCC(=O)OC
[1]
  Activity: inactive
[2]
  Activity: Non-toxic
[4]
  Activity: inactive
[5]
  Activity: Non-toxic
[6]
  Activity: inactive
[7]
  Activity: Non-toxic
[8]
  Activity: inactive
[9]
  Activity: inactive
[10]
  Activity: Non-toxic
[12]
  Activity: inactive
[13]
  Activity: inactive
[14]
  Activity: Non-toxic
[15]
  Activity: inactive
[16]
  Activity: Non-toxic
[17]
  Activity: inactive
[18]
  Activity: inactive

## CCCC(CCC)CNS(=O)(=O)NCC(=O)OC
[1]
  Activity: inactive
[2]
  Activity: Non-toxic
[4]
  Activity: inactive
[19]
  ED50: 139 µmol/kg
[5]
  Activity: Non-toxic
[6]
  Activity: inactive
[7]
  Activity: Non-toxic
[9]
  Activity: inactive
[10]
  Activity: Non-toxic
[20]
  Ratio ED50: 7.3
[12]
  Activity: inactive
[13]
  Activity: inactive
[14]
  Activity: Non-toxic
[16]
  Activity: Non-toxic
[17]
  Activity: inactive
[18]
  Activity: inactive

## COC(=O)[C@H](C)NS(=O)(=O)N[C@@H](C)C(=O)OC
[1]
  Activity: inactive
[2]
  Activity: Non-toxic
[3]
  Activity: inactive
[4]
  Activity: inactive
[5]
  Activity: Non-toxic
[6]
  Activity: inactive
[7]
  Activity: Non-toxic
[8]
  Activity: inactive
[9]
  Activity: inactive
[10]
  Activity: Non-toxic
[11]
  Activity: inactive
[12]
  Activity: inactive
[13]
  Activity: inactive
[14]
  Activity: Non-toxic
[15]
  Activity: inactive
[16]
  Activity: Non-toxic
[17]
  Activity: inactive
[18]
  Activity: inactive

## COC(=O)[C@@H](NS(=O)(=O)N[C@H](C(=O)OC)C(C)C)C(C)C
[1]
  Activity: inactive
[2]
  Activity: Non-toxic
[4]
  Activity: inactive
[5]
  Activity: Non-toxic
[6]
  Activity: inactive
[7]
  Activity: Non-toxic
[8]
  Activity: inactive
[9]
  Activity: inactive
[10]
  Activity: Non-toxic
[12]
  Activity: inactive
[13]
  Activity: inactive
[14]
  Activity: Non-toxic
[15]
  Activity: inactive
[16]
  Activity: Non-toxic
[17]
  Activity: inactive
[18]
  Activity: inactive

## COC(=O)[C@@H](C)NS(=O)(=O)NC(=O)OC(C)(C)C
[1]
  Activity: inactive
[2]
  Activity: Non-toxic
[3]
  Activity: inactive
[4]
  Activity: inactive
[5]
  Activity: Non-toxic
[6]
  Activity: inactive
[7]
  Activity: Non-toxic
[8]
  Activity: inactive
[9]
  Activity: inactive
[10]
  Activity: Non-toxic
[11]
  Activity: inactive
[12]
  Activity: inactive
[13]
  Activity: inactive
[14]
  Activity: Non-toxic
[15]
  Activity: inactive
[16]
  Activity: Non-toxic
[17]
  Activity: inactive
[18]
  Activity: inactive

## COC(=O)CCNS(=O)(=O)NC1CCCCC1
[2]
  Activity: Non-toxic
[5]
  Activity: Non-toxic
[6]
  Activity: inactive
[7]
  Activity: Non-toxic
[8]
  Activity: inactive
[10]
  Activity: Non-toxic
[11]
  Activity: inactive
[12]
  Activity: inactive
[14]
  Activity: Non-toxic
[16]
  Activity: Non-toxic

## CCCC(CCC)CN(C(=O)OC(C)(C)C)S(=O)(=O)NCC(=O)OC
[1]
  Activity: inactive
[2]
  Activity: Non-toxic
[3]
  Activity: inactive
[4]
  Activity: inactive
[5]
  Activity: Non-toxic
[6]
  Activity: inactive
[7]
  Activity: Non-toxic
[9]
  Activity: inactive
[10]
  Activity: Non-toxic
[11]
  Activity: inactive
[12]
  Activity: inactive
[13]
  Activity: inactive
[14]
  Activity: Non-toxic
[15]
  Activity: inactive
[16]
  Activity: Non-toxic
[17]
  Activity: inactive
[18]
  Activity: inactive

## CCCC(CCC)CN(C(=O)OC(C)(C)C)S(=O)(=O)NCCC(=O)OC
[1]
  Activity: inactive
[2]
  Activity: Non-toxic
[3]
  Activity: inactive
[4]
  Activity: inactive
[5]
  Activity: Non-toxic
[6]
  Activity: inactive
[7]
  Activity: Non-toxic
[8]
  Activity: inactive
[9]
  Activity: inactive
[10]
  Activity: Non-toxic
[11]
  Activity: inactive
[12]
  Activity: inactive
[13]
  Activity: inactive
[14]
  Activity: Non-toxic
[15]
  Activity: inactive
[16]
  Activity: Non-toxic
[17]
  Activity: inactive
[18]
  Activity: inactive

## COC(=O)CCNS(=O)(=O)NC(=O)OC(C)(C)C
[1]
  Activity: inactive
[2]
  Activity: Non-toxic
[3]
  Activity: inactive
[4]
  Activity: inactive
[5]
  Activity: Non-toxic
[6]
  Activity: inactive
[7]
  Activity: Non-toxic
[8]
  Activity: inactive
[9]
  Activity: inactive
[10]
  Activity: Non-toxic
[12]
  Activity: inactive
[13]
  Activity: inactive
[14]
  Activity: Non-toxic
[15]
  Activity: inactive
[16]
  Activity: Non-toxic
[17]
  Activity: inactive
[18]
  Activity: inactive

## COC(=O)CCNS(=O)(=O)NCc1ccccc1
[1]
  Activity: inactive
[2]
  Activity: Non-toxic
[4]
  Activity: inactive
[5]
  Activity: Non-toxic
[6]
  Activity: inactive
[7]
  Activity: Non-toxic
[8]
  Activity: inactive
[9]
  Activity: inactive
[10]
  Activity: Non-toxic
[12]
  Activity: inactive
[13]
  Activity: inactive
[14]
  Activity: Non-toxic
[15]
  Activity: inactive
[16]
  Activity: Non-toxic
[18]
  Activity: inactive

## CCCCNS(=O)(=O)NCCC(=O)OC
[1]
  Activity: inactive
[2]
  Activity: Non-toxic
[4]
  Activity: inactive
[19]
  ED50: 71 µmol/kg
[5]
  Activity: Non-toxic
[7]
  Activity: Non-toxic
[9]
  Activity: inactive
[10]
  Activity: Non-toxic
[20]
  Ratio ED50: 14.2
[13]
  Activity: inactive
[14]
  Activity: Non-toxic
[16]
  Activity: Non-toxic
[17]
  Activity: inactive
[18]
  Activity: inactive

## COC(=O)CNS(=O)(=O)N(Cc1ccccc1)C(=O)OC(C)(C)C
[1]
  Activity: inactive
[2]
  Activity: Non-toxic
[3]
  Activity: inactive
[4]
  Activity: inactive
[5]
  Activity: Non-toxic
[6]
  Activity: inactive
[7]
  Activity: Non-toxic
[8]
  Activity: inactive
[9]
  Activity: inactive
[10]
  Activity: Non-toxic
[11]
  Activity: inactive
[12]
  Activity: inactive
[13]
  Activity: inactive
[14]
  Activity: Non-toxic
[15]
  Activity: inactive
[16]
  Activity: Non-toxic
[17]
  Activity: inactive
[18]
  Activity: inactive
